Results pooled from the literature.
Observed: cell growth or viability

O=c1[nH]c2cc(-c3ccccc3)sc2c(=O)n1O  CC50 (HFF; MTS; 7 days): > 50 µM
O=C(CN1C(=O)Cc2c([nH]c3ccc(Br)cc23)-c2ccc(Cl)cc21)NCCN1CCCCC1  CC50 (J774; WST-1; 24 h): ≤ 10 µM
O=c1[nH]c2cc(-c3ccc(Cl)cc3)sc2c(=O)n1O  CC50 (HFF; MTS; 7 days): > 50 µM
Cc1ccc(-c2nc(C#N)c(N(C)S(=O)(=O)c3ccc(C)cc3)o2)cc1  CC50 (HFF; ATP luminescence): 83.8 µM
Nc1ccn(C[C@@H](CO)OCP(=O)(O)O)c(=O)n1  CC50 (HFF; ATP luminescence; 14 days): 60 µM
O=C1Cc2c([nH]c3ccc(Br)cc23)-c2ccc(Cl)cc2N1  CC50 (J774; WST-1; 24 h): > 200 µM
Nc1nc(O)c2ncn(COC(CO)CO)c2n1  CC50 (HFF; ATP luminescence): > 150 µM
C[C@H]1[C@@H](O)O[C@@H]2O[C@@]3(C)CC[C@H]4[C@H](C)CC[C@@H]1[C@@]24OO3  CC50 (J774; ATP luminescence; 72 h): 51.3 µM
O=c1[nH]c2sc3c(c2c(=O)n1O)CCN(Cc1ccccc1)C3  CC50 (HFF; MTS; 7 days): > 50 µM
NCCNC(=O)CN1C(=O)Cc2c([nH]c3ccc(Br)cc23)-c2ccc(Cl)cc21  CC50 (J774; WST-1; 24 h): ≥ 100 µM
Cc1ccc(S(=O)(=O)c2nc(S(=O)(=O)NCc3ccccc3)sc2Cl)cc1  CC50 (HFF; ATP luminescence): 106 µM
O=c1[nH]c2cc(-c3ccc(Cl)cc3)ccc2c(=O)n1O  CC50 (HFF; MTS; 7 days): > 50 µM
